Laboratory results taken from ChEMBL document CHEMBL3244368, “[3-(1,4-Cyclohexadienyl)-L-alanine,8-lysine]vasopressin: synthesis and some pharmacological properties” (J Med Chem, 1979).
Starred links: 1 amine or outer side, 2 acyl side, 3 side chain; linkers in the order of their positions; H or OH if unused. Non-standard residues stand in square brackets, D forms with d. Residues, ends and D or L forms follow the SMILES beside them. *: point of attachment. X1 = O=C([C@H](CC1=CCC=CC1)N[*:1])[*:2]; Tos = Cc1ccc(S(=O)(=O)*)cc1; Cbz = O=C(OCc1ccccc1)*; Bn = c1ccc(C*)cc1

Columns and labels:
[1] = Stability of the compound in potassium phosphate buffer at pH 7 assessed as hydrolysis by measuring DiHPe level in presence of alpha-amylase preparation and cyclohexadiene
[2] = Stability of the compound in potassium phosphate buffer at pH 7 assessed as hydrolysis by measuring DiHPe level in presence of alpha-amylase preparation
[3] = Stability of the compound in 0.2 M potassium phosphate buffer at pH 7.7 assessed as hydrolysis by measuring Asn/Gln level in presence of alpha-amylase preparation; type: ADME
[4] = Stability of the compound in potassium phosphate buffer at pH 7 assessed as hydrolysis by measuring Phe level in presence of alpha-amylase preparation and cyclohexadiene
[5] = Stability of the compound in 0.2 M potassium phosphate buffer at […] assessed as hydrolysis by measuring Tyr level in presence of alpha-amylase preparation and cyclohexadiene; type: ADME
Method in brief: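 Aspergillus oryzae α-amylase preparation, 1 mg per 0.9 µmol peptide, in potassium phosphate buffer pH 7, with 1,4-cyclohexadiene (10 µL) and toluene, under N2, 37 °C, 17 h. Adjusted to pH 2.2 for amino acid analysis. Phe from a control of constituent amino acids plus enzyme subtracted to give Phe in residue 3.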

[6] = Stability of the compound in 0.2 M potassium phosphate buffer at pH 7.7 assessed as hydrolysis by measuring Tyr level in presence of alpha-amylase preparation; type: ADME
[7] = Stability of the compound in 0.2 M potassium phosphate buffer at pH 7.7 assessed as hydrolysis by measuring Gly level in presence of alpha-amylase preparation; type: ADME
[8] = Stability of the compound in potassium phosphate buffer at pH 7 assessed as hydrolysis by measuring Phe level in presence of alpha-amylase preparation

Cc1ccc(S(=O)(=O)NCCCC[C@H](NC(=O)[C@@H]2CCCN2C(=O)[C@H](CSCc2ccccc2)NC(=O)[C@H](CC(N)=O)NC(=O)[C@H](CCC(N)=O)NC(=O)[C@H](CC2=CCC=CC2)NC(=O)[C@H](Cc2ccc(OCc3ccccc3)cc2)NC(=O)[C@H](CSCc2ccccc2)NC(=O)OCc2ccccc2)C(=O)NCC(N)=O)cc1 (Cbz-C(Bn)Y(Bn)[X1]QNC(Bn)PK(Tos)G-NH2)
Drug degradation [1]: 52.4 mol%
Drug degradation [2]: 57.6 mol%
Drug degradation [3]: 67 mol%
Drug degradation [4]: 4.4 mol%
Drug degradation [5]: 73 mol%
Drug degradation [6]: 77 mol%
Drug degradation [7]: 18 mol%
Drug degradation [8]: 3.9 mol%
